The text below walks through data of ChEMBL document CHEMBL1124483 (J Med Chem, 1989).

SMILES strings stand for the structures. A value given as a limit tells only on which side of the number the result lay.

The data set in a line: Lethal dose of the compound, when administered intraperitoneally in mice. The settings on record: mouse, in vivo, ip. Format: toxicity, organism-based. The essentials: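 Male Swiss Webster mice (15–20 g), five per dose level, at least four dose levels, given ip injection (0.10 mL/10 g) in normal saline or saline/phosphate-buffered saline, with EtOH up to 2.5% final for some; solvent-only control group.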
Take `OC1CCCCC1N1CCC(Cc2ccccc2)CC1` (stereo not given): the LD50 is greater than 180 µmol/kg.
In the case of `OC1CC2CCCCC2CC1N1CCC(c2ccccc2)CC1` (racemic), the 50% lethal dose (LD50) is 2 µmol/kg.
On to `OC1Cc2ccccc2CC1N1CCC(c2ccccc2)CC1` (stereo not given), for which the 50% lethal dose (LD50) was 1.2 µmol/kg.
For `OC1CCCCC1N1CCC(c2ccccc2)CC1` (racemic), the LD50 turned out to be 16 µmol/kg.
`O[C@H]1CCCC[C@@H]1N1CCC(c2ccccc2)CC1` had a 50% lethal dose (LD50) greater than 190 µmol/kg.
The molecule `CCC(O)CN1CCC(c2ccccc2)CC1` (stereo not given) registered an LD50 of 300 µmol/kg.
The molecule `OC1CCCC1N1CCC(c2ccccc2)CC1` (stereo not given) yielded an LD50 greater than 200 µmol/kg.
The result for `CC(=O)Nc1cccc2c1CC(N1CCC(c3ccccc3)CC1)C(O)C2` (stereo not given) reads 1.7 µmol/kg.
With `COc1ccccc1N1CCN(C2CC3CCCCC3CC2O)CC1` (racemic; 68), the LD50 stood at 12 µmol/kg.
For the molecule `CO[C@H]1CCC[C@@H](N2CCC(c3ccccc3)CC2)[C@@H]1O`, the LD50 worked out at 240 µmol/kg.
As for `OC1CCCCC1N1CC=C(c2ccc(Cl)cc2)CC1` (stereo not given), the 50% lethal dose (LD50) is greater than 340 µmol/kg.
`O[C@@H]1CCCC[C@H]1N1CCC(c2ccccc2)CC1` [VESAMICOL] gave a median lethal dose (LD50) of 12 µmol/kg.
The molecule `CC(C)(C)[C@H]1CC[C@@H](O)[C@H](N2CCC(c3ccccc3)CC2)C1` came in with a 50% lethal dose (LD50) of 5.7 µmol/kg.
The molecule `CC1(O)CCCC[C@H]1N1CCC(c2ccccc2)CC1` (stereo not given in full) yielded an LD50 greater than 180 µmol/kg.
The result for `C[N+]1(C2CCCCC2O)CCC(c2ccccc2)CC1` (stereo not given) reads greater than 180 µmol/kg.

For orientation: LD50 means the dose expected to kill half of the subjects tested. High values mean a less toxic substance, low ones a more toxic substance.
